Reference: PMC4894821 (ACS chemical biology, 2015)

Columns and labels:
OGG1 [1] = target: T1, OGG1 (Homo sapiens, UniProt O15527); test: Gel-based OGG1 cleavage assay; format: biochemical; conditions: eight concentrations up to 25 μM
Human NEIL1 = Human NEIL1 (Homo sapiens, UniProt Q96FI4); test: Fluorescence-based NEIL1 activity assay; format: biochemical; conditions: read-out: NEIL1 % activity with 50 μM inhibitor
Human NTH1 = target: T2, Human NTH1 (Homo sapiens, UniProt P78549); test: Fluorescence-based NTH1 activity assay; format: biochemical; conditions: read-out: NTH1 % activity with 50 μM inhibitor
T2 sequence (P78549 23-304): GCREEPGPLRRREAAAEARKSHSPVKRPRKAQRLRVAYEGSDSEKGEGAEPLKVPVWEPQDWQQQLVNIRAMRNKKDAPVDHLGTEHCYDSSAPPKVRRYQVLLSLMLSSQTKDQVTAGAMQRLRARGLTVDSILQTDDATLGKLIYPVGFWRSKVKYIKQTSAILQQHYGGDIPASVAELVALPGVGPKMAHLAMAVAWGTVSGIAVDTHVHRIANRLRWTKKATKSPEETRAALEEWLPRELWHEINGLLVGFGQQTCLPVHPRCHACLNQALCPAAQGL

OGG1 [2] = target: T1, OGG1; test: OGG1 AP lyase activity on AP site-containing substrate; format: biochemical; conditions: 10 μM compound, compared with no inhibitor control
Summary of the method: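 AP-site substrate made by treating U-containing duplex with Udg, 37 °C, 2 h. OGG1 (62.5 nM stock) mixed with 10 μM compound or buffer, then substrate (50 nM stock) added. Incubated 30 min at 37 °C, quenched with formamide, resolved on 15% polyacrylamide/8 M urea gel. Percent cleavage vs no-inhibitor control; three independent experiments.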

OGG1 [3] = target: T1, OGG1; test: Sodium cyanoborohydride trapping assay; format: biochemical; conditions: 10 μM inhibitor, 1 mM NaBH3CN
OGG1 [4] = target: T1, OGG1; test: Gel shift assay; format: binding; conditions: 50 μM inhibitor or ATA, 4 °C
Summary of the method: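 EMSA on ice with precooled reagents. OGG1 (125 nM stock) pre-incubated 5–10 min with 50 μM inhibitor, ATA or buffer. Added 8-oxo-Gua, AP-site or U-containing fluorescent duplex (50 nM stock), held 5 min. Quenched with cold 30% glycerol; run on 8% native gel with 30% glycerol, 4 °C, 1 h, 75 V. Percent bound vs no-inhibitor control; three independent experiments.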

AP-containing substrate = test: Protection of AP-containing substrate against NaOH-mediated strand cleavage

T1 sequence (O15527 whole entry): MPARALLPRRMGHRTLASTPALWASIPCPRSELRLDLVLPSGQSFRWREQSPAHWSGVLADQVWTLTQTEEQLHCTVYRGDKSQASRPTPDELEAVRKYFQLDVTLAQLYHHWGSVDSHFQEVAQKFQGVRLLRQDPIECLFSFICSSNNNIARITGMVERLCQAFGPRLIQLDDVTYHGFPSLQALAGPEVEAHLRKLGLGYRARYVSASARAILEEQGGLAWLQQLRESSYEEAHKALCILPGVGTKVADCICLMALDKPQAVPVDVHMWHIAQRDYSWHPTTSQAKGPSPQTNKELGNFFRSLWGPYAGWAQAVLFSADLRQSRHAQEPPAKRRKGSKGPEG
Chain of Human NEIL1 (Q96FI4 whole entry): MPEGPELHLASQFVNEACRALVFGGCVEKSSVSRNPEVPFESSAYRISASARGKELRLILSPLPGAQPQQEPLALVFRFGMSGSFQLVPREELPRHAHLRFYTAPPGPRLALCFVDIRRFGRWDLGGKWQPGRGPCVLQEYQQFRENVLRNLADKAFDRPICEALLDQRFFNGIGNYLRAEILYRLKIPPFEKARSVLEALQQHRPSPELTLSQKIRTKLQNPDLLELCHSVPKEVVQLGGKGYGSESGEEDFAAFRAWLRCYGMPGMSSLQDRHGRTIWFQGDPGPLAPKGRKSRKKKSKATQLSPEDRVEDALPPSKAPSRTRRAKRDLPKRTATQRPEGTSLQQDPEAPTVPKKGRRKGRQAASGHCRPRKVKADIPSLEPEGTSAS

For `NNC(=O)c1ccncc1` [Isoniazid (INH), isoniazid], the “inhibition of OGG1 (gel-based strand cleavage)” value (OGG1 [1]) was “no inhibition”, the activity at 50 µM (Human NEIL1) was 80.6% and the activity at 50 µM (Human NTH1) was 98%. The “OGG1-induced cleavage of an AP site (lyase activity)” value (OGG1 [2]) was “no effect” and the “trapping of OGG1 on 8-oxo-Gua- and AP site-containing substrates (Schiff base formation)” value (OGG1 [3]) was “no effect”.

`O=C(O)C1=CC(=C(c2ccc(O)c(C(=O)O)c2)c2ccc(O)c(C(=O)O)c2)C=CC1=O` [aurintricarboxylic acid (ATA), aurintricarboxylic acid] was tested, and the “OGG1 binding to 8-oxo-Gua substrate” value (OGG1 [4]) was “abrogated”.

With `NNc1nncc2ccccc12` [hydralazine] the “protection against NaOH-mediated (alkaline-induced) strand cleavage” value (AP-containing substrate) was 63%.

In the case of `Cc1cc(C(=O)NNCc2ccccc2)no1` [isocarboxazid (ICD), isocarboxazid], the “OGG1-induced cleavage of an AP site (lyase activity)” value (OGG1 [2]) is reported as “no effect”.
